Tests used:
[1] = biological target: T1, Adrenergic receptor alpha-1 (Rattus norvegicus, UniProt P15823+P23944+P43140); test: Displacement of [3H]-Prazosin from alpha1 adrenergic receptor in rat brain cerebral cortex membranes by liquid scintillation counting analysis; assay type: cell membranes, Membrane
T1 sequence (P15823 whole entry): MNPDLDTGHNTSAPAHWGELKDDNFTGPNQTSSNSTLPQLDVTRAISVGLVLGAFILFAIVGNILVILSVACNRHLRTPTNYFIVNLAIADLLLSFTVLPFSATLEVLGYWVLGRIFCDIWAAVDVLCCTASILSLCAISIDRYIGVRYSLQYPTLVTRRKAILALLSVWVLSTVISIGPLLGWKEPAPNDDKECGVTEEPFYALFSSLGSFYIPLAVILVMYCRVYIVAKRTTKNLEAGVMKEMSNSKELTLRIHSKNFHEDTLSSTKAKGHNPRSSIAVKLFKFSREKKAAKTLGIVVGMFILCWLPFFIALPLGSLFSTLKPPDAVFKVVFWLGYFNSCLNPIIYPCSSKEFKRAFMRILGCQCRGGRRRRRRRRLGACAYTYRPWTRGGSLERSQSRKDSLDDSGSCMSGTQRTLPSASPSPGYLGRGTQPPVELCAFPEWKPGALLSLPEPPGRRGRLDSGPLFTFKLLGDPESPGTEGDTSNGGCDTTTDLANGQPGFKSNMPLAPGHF
T1 sequence (P23944 whole entry): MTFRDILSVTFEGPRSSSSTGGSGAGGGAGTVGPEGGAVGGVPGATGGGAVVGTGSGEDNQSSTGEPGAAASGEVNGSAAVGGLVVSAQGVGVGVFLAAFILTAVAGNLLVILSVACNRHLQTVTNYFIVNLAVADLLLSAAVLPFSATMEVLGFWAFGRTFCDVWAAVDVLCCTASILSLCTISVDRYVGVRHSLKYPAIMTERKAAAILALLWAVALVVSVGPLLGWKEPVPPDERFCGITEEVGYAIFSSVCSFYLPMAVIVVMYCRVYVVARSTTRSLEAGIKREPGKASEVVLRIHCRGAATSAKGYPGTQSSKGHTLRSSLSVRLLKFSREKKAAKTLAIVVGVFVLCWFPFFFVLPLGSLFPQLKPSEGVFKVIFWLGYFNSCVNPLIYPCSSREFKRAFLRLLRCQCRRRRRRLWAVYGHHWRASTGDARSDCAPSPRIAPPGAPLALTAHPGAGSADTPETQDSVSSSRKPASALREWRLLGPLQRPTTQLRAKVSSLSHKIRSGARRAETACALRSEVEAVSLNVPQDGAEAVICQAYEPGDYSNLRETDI
T1 sequence (P43140 whole entry): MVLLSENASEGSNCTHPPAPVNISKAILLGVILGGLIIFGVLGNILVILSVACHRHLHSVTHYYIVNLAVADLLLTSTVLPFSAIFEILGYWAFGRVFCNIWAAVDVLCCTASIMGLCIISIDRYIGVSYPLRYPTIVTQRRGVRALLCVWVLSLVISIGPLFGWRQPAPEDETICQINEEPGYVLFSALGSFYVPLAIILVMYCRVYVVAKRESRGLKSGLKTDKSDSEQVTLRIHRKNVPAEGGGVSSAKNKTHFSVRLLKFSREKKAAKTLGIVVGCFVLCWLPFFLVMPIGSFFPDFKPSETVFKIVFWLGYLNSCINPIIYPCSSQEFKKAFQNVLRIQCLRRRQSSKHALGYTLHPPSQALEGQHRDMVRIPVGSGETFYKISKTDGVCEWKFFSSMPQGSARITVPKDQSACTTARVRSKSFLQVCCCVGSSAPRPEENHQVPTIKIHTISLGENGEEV
How it was run: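 Rat cerebral cortex homogenized in ice-cold 50 mM Tris–HCl (pH 7.6), spun at 20,000 g for 20 min (0–4 °C), resuspended and spun again. Membranes incubated with 0.2 nM [3H]-prazosin (α1) or 2 nM [3H]-clonidine (α2) and seven to eight compound concentrations (10^-11 to 10^-4 M). Non-specific binding defined with 10 µM phentolamine (prazosin) or 10 µM clonidine (clonidine). Ended by GF/C filtration, counted by liquid scintillation. Run in duplicate; Ki from two independent experiments.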

[2] = biological target: T2, Alpha-1A adrenergic receptor (Homo sapiens, UniProt P35348); test: Intrinsic activity at alpha1A adrenergic receptor (unknown origin) assessed as inhibition of agonist induced effect preincubated for 30 mins followed by agonist addition measured after 5 hrs in presence of CCF4-AM by cell based beta lactamase reporter gene assay
T2 sequence (P35348 whole entry): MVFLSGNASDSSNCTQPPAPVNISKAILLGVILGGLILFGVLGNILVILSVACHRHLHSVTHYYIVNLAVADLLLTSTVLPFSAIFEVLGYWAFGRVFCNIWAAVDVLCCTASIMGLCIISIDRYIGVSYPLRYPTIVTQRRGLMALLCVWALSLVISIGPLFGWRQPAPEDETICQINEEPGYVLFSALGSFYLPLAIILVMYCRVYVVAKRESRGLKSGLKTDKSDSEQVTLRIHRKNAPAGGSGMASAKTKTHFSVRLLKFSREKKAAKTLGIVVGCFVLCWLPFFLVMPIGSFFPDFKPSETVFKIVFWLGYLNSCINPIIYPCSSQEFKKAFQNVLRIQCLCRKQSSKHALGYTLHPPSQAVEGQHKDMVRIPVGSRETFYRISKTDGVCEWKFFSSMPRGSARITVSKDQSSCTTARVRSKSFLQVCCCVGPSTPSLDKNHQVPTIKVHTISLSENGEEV
How it was run: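 Antagonist mode: 8 compound concentrations (10^-4–10^-11 M), then after 30 min standard agonist at EC80. Incubated 5 h at 37 °C/5% CO2, then loaded with CCF4-AM FRET substrate for 2 h at room temperature. Fluorescence read-out. Mean EC50 from three experiments.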

SMILES | Ki [1] [nM] | EC50 [2] [nM]
COc1ccc(S(=O)(=O)NC2CCN(CCOc3ccccc3OC)CC2)cc1OC | 99 | 192
COc1ccccc1OCCN1CCC(CNS(=O)(=O)c2cccc(Cl)c2)CC1 | 46 | 121
COc1ccccc1OCCN1CCC(CNS(=O)(=O)c2cccc(Cl)c2F)CC1 | 48 | 84.2
COc1ccccc1OCCN1CCC(CNS(=O)(=O)c2cncc3ccccc23)CC1 | 90 | 140
COc1ccccc1OCCN1CCC(NS(=O)(=O)c2cncc3ccccc23)CC1 | 52 | 99.7
COc1ccc(S(=O)(=O)NCC2CCN(CCOc3ccccc3OC)CC2)cc1OC | 81 | 161
CC(C)Oc1ccccc1OCCN1CCC(CNS(=O)(=O)c2cccc3cccnc23)CC1 | 95 | 34.1
COc1ccccc1OCCN1CCC(CNS(=O)(=O)c2cc(Cl)ccc2F)CC1 | 56 | 148
CC(C)Oc1ccccc1OCCN1CCC(CNS(=O)(=O)c2cccc(Cl)c2F)CC1 | 71 | 11.1

— ChEMBL document CHEMBL3861996, “Arylsulfonamide derivatives of (aryloxy)ethyl pyrrolidines and piperidines as α1-adrenergic receptor antagonist with uro-selective activity” (Bioorg Med Chem, 2016)
